Test [1] is described as follows: inhibitors of TNFa-induced NFkB p65 translocation, primary screen, imaging, HUVEC, MLSMR starter and 10KST1 sets (AID 438;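 active = inhibition above 20% together with a positive visual image hit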;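 note: compound added about 3h40 before a 20 min TNFalpha stimulation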;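 for inhibition: signal is the nuclear over cytoplasmic p65 intensity ratio per well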). The conditions noted are these: HUVEC TNFa-induced p65 nuclear translocation; cell count: measured here: nuclei count (cytotoxicity indicator), at 2.08 µM; inhibition: at 2 µM, stronger effect = higher value, 0% TNFa-plus-vehicle, 100% no-TNFa wells.
Test [2] can be described thus: inhibitors of mutant huntingtin aggregation, primary screen, imaging, exon1htt(103Q)mCFP cells, high-content imaging (AID 483;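 active = visual image review flags a hit and inhibition of aggregation exceeds 20%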;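 note: compound exposure lasted 3 days before fixation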;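 for nuclei count: percent of the per-plate median nuclei count of sample wells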). The note with it: exon1htt(103Q)mCFP cell line, aggregate imaging, at 2 µM; inhibition of aggregation: stronger effect = higher value; nuclei count: measured here: cell count, toxicity.
The nature of test [3]: inhibitors of E-selectin induction by TNFa, primary screen, imaging, HUVEC, immunofluorescence, MLSMR starter and 10KST1 sets (AID 487;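 active = visually confirmed hit in the image check and inhibition above 20%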;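 for inhibition: signal is fraction of cell area covered by stained E-selectin grains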;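 for nuclei count: 100% = median nuclei count of all wells on the same plate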). The note with it: HUVEC TNFalpha-induced E-selectin immunofluorescence imaging, at 2 µM; inhibition: stronger effect = higher value; nuclei count: measured here: cell number, toxicity.
The target in test [4] is Voltage-gated potassium channel subunit beta-2 (Rattus norvegicus) (UniProt P62483). The experiment in a line: KvBeta enzyme negative modulators, primary screen, biochemical, NADPH fluorescence (AID 622).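 Note: slope of raw intensity against log time taken from 70 to 1610 s.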 The conditions noted are these: recombinant KvBeta, 4-cyanobenzaldehyde reduction, at 10 µM, stronger effect = higher value.
Test [5] shares this target. The experiment in a line: KvBeta positive modulators, primary screen, biochemical, NADPH fluorescence (AID 623;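 active = NADPH fluorescence slope more negative than the mean of all samples by about 3 SD, 99.7% confidence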;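 note: fluorescence intensity change per second fitted from 20 to 320 s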). The conditions noted are these: Recombinant KvBeta, NADPH fluorescence decrease slope, 10 min; at 10 µM; stronger effect = lower value.
For test [6], the target named is Muscarinic acetylcholine receptor M4 (Homo sapiens) (UniProt P08173). The experiment in a line: compounds altering M4/GIRK thallium flux, either direction, primary screen, M4 allosteric agonist project, cell-based, HEK293 M4/GIRK, BTC-AM (AID 625;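 active = fluorescence slope after compound addition differing from the mean of all tested samples at 99.7% confidence, mostly higher but some lower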;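 note: thallium influx through GIRK channels coupled to M4 in HEK293 cells with BTC-AM dye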). The note with it: at 10 µM, actives lie on both sides. In short, it runs like this: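 Material: HEK293 cells with M4 receptor and GIRK channels; Times: cells overnight at 37 °C, BTC-AM loading 1 h, reads 2 min total; Technique: kinetic BTC-AM fluorescence sampled at 1 Hz, 10 s pre-addition baseline; Read-out basis: slope over 15–24 s of trace normalized to starting intensity; Controls: carbachol positive, DMSO negative.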

A short description of test [7]: inhibitors of Sendai virus-induced IRF3 signaling, primary screen, TLR/RLR signaling modifier project, cell-based, Sendai virus stimulus, luciferase, 10K MLSCN set (AID 602276;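 active = inhibition at or above 50% at 10 µM; inactive = inhibition below 50%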;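 note: firefly luciferase from ISG56 promoter only with Renilla not read in this screen; 0% = Sendai virus plus DMSO and 100% = medium plus DMSO without virus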). The conditions noted are these: HEK293 RL24 IRF3 luciferase reporter, at 10 µM, stronger effect = higher value.
The nature of test [8]: inhibitors of poly I:C-induced TLR3 signaling, primary screen, cell-based, poly I:C stimulus, luciferase, 10K MLSCN set (AID 602277;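 active = inhibition of the reporter signal at or above 50%; inactive = inhibition below 50%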). The conditions noted are these: HEK293-TLR3 RL24 IRF3 luciferase reporter, at 10 µM, stronger effect = higher value.

Calls of active or inactive are those of the source.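 Rule for the calls, unless noted: active = fluorescence slope higher than the sample average by over 3 SD (cut at about -0.22 in these data, passing the limit was not always enough); inactive = the rest.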

Muscarinic acetylcholine receptor M4 (Homo sapiens), sequence (P08173 whole entry, looked up): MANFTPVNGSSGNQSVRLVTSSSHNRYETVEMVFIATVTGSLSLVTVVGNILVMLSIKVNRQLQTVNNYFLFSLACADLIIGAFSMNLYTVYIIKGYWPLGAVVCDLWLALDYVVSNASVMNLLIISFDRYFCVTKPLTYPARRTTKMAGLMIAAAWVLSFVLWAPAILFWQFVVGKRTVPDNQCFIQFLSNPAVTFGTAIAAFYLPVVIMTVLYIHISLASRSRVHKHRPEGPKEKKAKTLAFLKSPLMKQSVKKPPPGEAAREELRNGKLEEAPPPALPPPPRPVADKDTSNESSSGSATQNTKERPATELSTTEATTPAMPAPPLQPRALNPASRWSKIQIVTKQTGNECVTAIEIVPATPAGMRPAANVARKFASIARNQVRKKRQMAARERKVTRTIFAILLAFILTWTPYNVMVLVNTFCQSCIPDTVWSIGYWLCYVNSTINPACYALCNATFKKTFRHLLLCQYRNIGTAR
Voltage-gated potassium channel subunit beta-2 (Rattus norvegicus), sequence (P62483 whole entry, looked up): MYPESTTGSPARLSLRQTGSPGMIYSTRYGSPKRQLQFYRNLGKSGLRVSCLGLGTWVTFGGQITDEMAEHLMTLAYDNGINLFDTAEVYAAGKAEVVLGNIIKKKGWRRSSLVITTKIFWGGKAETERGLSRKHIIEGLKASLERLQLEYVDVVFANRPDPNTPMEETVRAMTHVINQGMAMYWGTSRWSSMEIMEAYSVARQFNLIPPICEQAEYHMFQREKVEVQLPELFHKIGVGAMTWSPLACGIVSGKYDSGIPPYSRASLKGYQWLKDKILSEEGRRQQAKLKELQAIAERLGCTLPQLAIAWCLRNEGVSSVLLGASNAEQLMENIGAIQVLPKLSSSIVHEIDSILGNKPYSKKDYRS

Broadly, the inhibition is the relative decrease from the control value, in per cent. On to `Cc1cc(NC(=O)CN2CCC(O)(c3cccc(F)c3)CC2)no1`, for which the cell count in test [1] was determined as 584. The inhibition in test [1] was -53.1% (inactive); in test [3] it was -107% (inactive); in test [7] it was -0.229% (inactive); in test [8], 20.2% (inactive). For the same compound, in test [2], the inhibition of aggregation is 0.2% (inactive). Further, the nuclei count was determined as 103% in test [2] and 117% in test [3]. Besides, the results for the fluorescence slope in test [4] and in test [6] were -0.283 (inactive) and 0.00664 (inactive), respectively. Besides, the NADPH fluorescence slope in test [5] is -1.6e-05 (inactive).

On to `COc1ccc(OC)c(C2C3=C(CCCC3=O)Nc3c2c(=O)n(C)c(=O)n3C)c1` (centres undefined), for which the cell count in test [1] stood at 508. In addition, the inhibition in test [1] was 1.4% (inactive); in test [3] it was -15.1% (inactive); in test [7], 4.02% (inactive); in test [8], 0.406% (inactive). In addition, the inhibition of aggregation in test [2] was 4.8% (inactive). The nuclei count came out at 89.5% in test [2] and 96.3% in test [3]. Also, the values for the fluorescence slope in test [4] and in test [6] were -0.547 (inactive) and 0.00407 (inactive), respectively. Further, the NADPH fluorescence slope in test [5] was -0.000161 (inactive).

Take `Cn1c(=O)cc(SCC(=O)N2CCOCC2)c2ccc(Cl)cc21`: the cell count in test [1] was found to be 442. Also, the inhibition is -3.9% (inactive) in test [1], 52.1% (inactive) in test [3], 15% (inactive) in test [7] and 23.4% (inactive) in test [8]. In addition, in test [2], the inhibition of aggregation is -3.2% (inactive). Also, the values for the nuclei count in test [2] and in test [3] were 89.4% and 92.6%, respectively. In addition, the fluorescence slope was -0.557 (inactive) in test [4] and 0.00569 (inactive) in test [6]. In addition, the NADPH fluorescence slope in test [5] is -5.8e-05 (inactive).

Take `COc1ccc(OC)c(S(=O)(=O)Nc2ccccc2C(=O)O)c1`: the cell count in test [1] was 702. The inhibition in test [1] is -4.4% (inactive); in test [3], 35.6% (inactive); in test [7], 23.8% (inactive); in test [8], 18.9% (inactive). Besides, the inhibition of aggregation in test [2] was 0% (inactive). The values for the nuclei count in test [2] and in test [3] were 100% and 85.9%, respectively. Further, the fluorescence slope in test [4] is -0.569 (inactive); in test [6], 0.0048 (inactive). The NADPH fluorescence slope in test [5] was 1.5e-05 (inactive).

For `COc1cccc(NC(=O)Nc2cccs2)c1`, the cell count in test [1] stood at 355. In addition, the inhibition in test [1] was -1.5% (inactive); in test [3], 9.9% (inactive); in test [7] it was -20.2% (inactive); in test [8], -76.7% (inactive). Moreover, the inhibition of aggregation in test [2] is -5.7% (inactive). Also, the nuclei count in test [2] came to 93.5%; in test [3] it was 115%. Also, the fluorescence slope in test [4] is -0.483 (inactive); in test [6], 0.00925 (active). Further, in test [5], the NADPH fluorescence slope is 0.00014 (inactive).

Regarding `Cc1nc2sc3c(c2c(=O)o1)CCC3`, the cell count in test [1] turned out to be 619. Also, the inhibition in test [1] was 2.1% (inactive); in test [3], 0.3% (inactive); in test [7], 16.2% (inactive); in test [8] it was 22.8% (inactive). Further, in test [2], the inhibition of aggregation is -0.2% (inactive). Moreover, the nuclei count in test [2] came out at 108%; in test [3], 93.8%. The fluorescence slope was -0.511 (inactive) in test [4] and 0.00356 (inactive) in test [6]. In addition, in test [5], the NADPH fluorescence slope is -0.000121 (inactive).

Turning to `CCN1CCN(Cc2c(C)[nH]c3ccc(OC)cc3c2=O)CC1`, the cell count in test [1] came out at 405. Moreover, the inhibition in test [1] was 18.7% (inactive); in test [3] it was -241% (inactive); in test [7], 19.5% (inactive); in test [8], 26.6% (inactive). The inhibition of aggregation in test [2] is -19.4% (inactive). Also, the values for the nuclei count in test [2] and in test [3] were 99.3% and 113%, respectively. The fluorescence slope is -0.57 (inactive) in test [4] and 0.00708 (inactive) in test [6]. Besides, the NADPH fluorescence slope in test [5] was -9e-05 (inactive).

With `Cn1c(=O)c2ncn(CC(=O)NCCOc3ccccc3)c2n(C)c1=O`, the cell count in test [1] was 503. Moreover, the inhibition in test [1] is -4.4% (inactive); in test [3], 43% (inactive); in test [7] it was 18% (inactive); in test [8], 14.3% (inactive). For the same compound, in test [2], the inhibition of aggregation was -3.1% (inactive). For the same compound, the nuclei count in test [2] was 98%; in test [3], 91.5%. The values for the fluorescence slope in test [4] and in test [6] were -0.52 (inactive) and 0.00467 (inactive), respectively. Moreover, the NADPH fluorescence slope in test [5] is 2.9e-06 (inactive).

Consider `CCCN(CCC)S(=O)(=O)c1ccc(C(=O)Nc2nnc(-c3cccc(OC)c3)o2)cc1`, for which the cell count in test [1] came to 345. Further, the inhibition in test [1] was 1.4% (inactive); in test [3], 38.1% (inactive); in test [7], 27.3% (inactive); in test [8], 23.2% (inactive). Moreover, the inhibition of aggregation in test [2] was 13.6% (inactive). The nuclei count is 92.5% in test [2] and 107% in test [3]. The fluorescence slope in test [4] was -0.5 (inactive); in test [6], 0.0064 (inactive). In test [5], the NADPH fluorescence slope was -0.000148 (inactive).

On to `Cc1ccc(S(=O)(=O)N2CCOCC2)cc1C(=O)Nc1ccc(-c2cn3ccsc3n2)cc1`, for which the cell count in test [1] is 614. Besides, the inhibition was -6.3% (inactive) in test [1], -29.6% (inactive) in test [3], -3.48% (inactive) in test [7] and -16.4% (inactive) in test [8]. Moreover, the inhibition of aggregation in test [2] was -3% (inactive). In addition, the nuclei count in test [2] amounted to 113%; in test [3], 122%. Also, the fluorescence slope in test [4] is -0.462 (inactive); in test [6], 0.00613 (inactive). Further, in test [5], the NADPH fluorescence slope is -8.9e-06 (inactive).

For the compound `COc1ccccc1N(CC(=O)NCc1ccccc1)S(C)(=O)=O`, the cell count in test [1] worked out at 665. Also, the inhibition in test [1] is -8.2% (inactive); in test [3], -67.8% (inactive); in test [7] it was -3.25% (inactive); in test [8] it was 14% (inactive). Besides, the inhibition of aggregation in test [2] is 6.6% (inactive). For the same compound, the nuclei count in test [2] is 106%; in test [3], 114%. For the same compound, the fluorescence slope in test [4] was -0.28 (inactive); in test [6], 0.00584 (inactive). In addition, in test [5], the NADPH fluorescence slope was -4.1e-05 (inactive).

Turning to `Cc1csc(NC(=O)c2cccc(S(=O)(=O)N3CCCCC3)c2)n1`, the cell count in test [1] is 352. The inhibition is 7.4% (inactive) in test [1], -30.5% (inactive) in test [3], -5.34% (inactive) in test [7] and 16.9% (inactive) in test [8]. Besides, in test [2], the inhibition of aggregation is -9.9% (inactive). Further, the nuclei count was found to be 96.8% in test [2] and 109% in test [3]. Further, the results for the fluorescence slope in test [4] and in test [6] were -0.587 (inactive) and 0.00964 (inactive), respectively. Also, the NADPH fluorescence slope in test [5] was -3e-05 (inactive).

Turning to `O=c1c2ccccc2nnn1CSc1nc2cc(Cl)ccc2c(=O)n1Cc1ccco1`, in test [1], the cell count is 386. Moreover, the inhibition in test [1] is 12.2% (inactive); in test [3] it was -101% (inactive); in test [7], -18.1% (inactive); in test [8] it was -12.2% (inactive). Also, in test [2], the inhibition of aggregation is 7.5% (inactive). Also, the nuclei count came out at 76% in test [2] and 113% in test [3]. In addition, the fluorescence slope is -0.56 (inactive) in test [4] and 0.00813 (inactive) in test [6]. In addition, in test [5], the NADPH fluorescence slope is -5e-05 (inactive).

As to `COc1ccc(-c2cc3nc(C)c(CCC(=O)NCc4ccco4)c(C)n3n2)c(OC)c1`, in test [1], the cell count is 393. For the same compound, the inhibition is 4.9% (inactive) in test [1], -25% (inactive) in test [3], 12.2% (inactive) in test [7] and 11.7% (inactive) in test [8]. For the same compound, in test [2], the inhibition of aggregation was -18.2% (inactive). Besides, the nuclei count in test [2] was 105%; in test [3] it was 83.7%. The fluorescence slope in test [4] was -0.443 (inactive); in test [6] it was 0.00532 (inactive). In test [5], the NADPH fluorescence slope was -0.00019 (inactive).

The values are drawn from PubChem BioAssay.
